Bioassay records: PubChem BioAssay, Sanford-Burnham Center for Chemical Genomics
SENP8 block-1 – blocks the human protease SENP8 | inhibition, % at 10 µM | 1.2% of 330,000 active | purified SENP8, Z-RLRGG-aminoluciferin cleavage, luminescence; in the data active = inhibition above about 50%
SENP1 FRET inh – inhibitors of human SENP1 SUMO protease catalytic domain; 0.21% of 360,000 active; Q9P0U3; AID 624204; inhibition, % at 10 µM; recombinant SENP1 catalytic domain, CyPet-SUMO1-YPet FRET cleavage;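 active = inhibition at least 30% at 10 µM, raw YFP signal under a set limit, fluorescence ratio 0.5 to 1.5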;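 note: 0% = enzyme with DMSO and 100% = no enzyme wells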
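Assay system: hSENP1 catalytic domain, recombinant. Amount: SENP1 enzyme, 20 pM final. Schedule: 50 min reaction, RT, dark. Technique: FRET, CFP and YFP emission. Control set: no-enzyme wells low, DMSO-plus-enzyme wells high control.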
SENP8 block-2 – blocks human SENP8 cleavage of Nedd8 substrate. Q96LD8. recombinant SENP8, Nedd8 substrate fluorescence. inhibition, % at 20 µM. 0.64% of 360,000 active. AID 602440; in the data active = inhibition mostly above about 40%, no sharp cut-off; inactive = mostly below about 27%
SENP6 inh – SENP6 protease inhibition | inhibition, % at 10 µM | Q9GZR1 | 1.8% of 330,000 active | Recombinant SENP6 catalytic domain, aminoluciferin luminescence;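 active = inhibition above about 50% at the single tested dose, limit read from the data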;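 note: plate controls were DMSO wells with enzyme for no effect and DMSO wells lacking enzyme for full effect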
SENP7 inh – blocks the human protease SENP7 | Q9BQF6 | recombinant SENP7, Z-RLRGG-aminoluciferin luminescence, 40 min | inhibition, % at 5 µM | 1.5% of 330,000 active | AID 434973;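 active = inhibition above about 50% at the single test dose, limit read from the data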;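 note: plate controls were DMSO with enzyme for no effect and no enzyme buffer wells for full effect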
Target sequence (Q9BQF6 706-1050 limits assumed): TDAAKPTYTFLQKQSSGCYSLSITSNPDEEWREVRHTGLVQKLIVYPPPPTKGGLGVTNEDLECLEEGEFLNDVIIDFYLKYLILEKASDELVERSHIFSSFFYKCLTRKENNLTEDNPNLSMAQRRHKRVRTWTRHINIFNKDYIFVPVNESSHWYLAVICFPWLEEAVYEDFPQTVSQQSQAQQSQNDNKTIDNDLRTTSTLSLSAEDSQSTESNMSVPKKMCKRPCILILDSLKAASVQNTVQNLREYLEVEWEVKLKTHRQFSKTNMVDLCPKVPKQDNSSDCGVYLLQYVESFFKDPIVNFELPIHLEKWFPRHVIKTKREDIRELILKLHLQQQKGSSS
SENP8 confirm – confirmation of human SENP8 protease inhibitors. AID 488912. 40% of 6,200 active. inhibition, % at 12.5 µM. Recombinant SENP8, Z-RLRGG-aminoluciferin luminescence, 60 min. shares compounds with SENP7 inh;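 active = mean inhibition across replicates above about 50%, limit read from the data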
SENP6 confirm – confirmation of human SENP6 protease inhibitors; shares compounds with SENP7 inh; recombinant SENP6, Z-RLRGG-aminoluciferin luminescence; inhibition, % at 12.5 µM; 58% of 6,200 active; AID 488915
SENP7 confirm – confirmation of human SENP7 protease inhibitors | recombinant SENP7, Z-RLRGG-aminoluciferin luminescence, 40 min | AID 488917 | inhibition, % at 12.5 µM | 69% of 6,200 active | shares compounds with SENP7 inh
Casp3 SENP sel – caspase-3 inhibition (SENP selectivity assay). AID 488918. purified caspase-3, Z-DEVD-aminoluciferin luminescence, 60 min. inhibition, % at 12.5 µM. 60% of 6,200 active. shares compounds with SENP7 inh;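 active = mean inhibition above about 50%, limit read from the data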;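 note: plate controls were enzyme with DMSO for no effect and wells without caspase-3 for full effect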
Target sequence (P42574 28-227 limits assumed): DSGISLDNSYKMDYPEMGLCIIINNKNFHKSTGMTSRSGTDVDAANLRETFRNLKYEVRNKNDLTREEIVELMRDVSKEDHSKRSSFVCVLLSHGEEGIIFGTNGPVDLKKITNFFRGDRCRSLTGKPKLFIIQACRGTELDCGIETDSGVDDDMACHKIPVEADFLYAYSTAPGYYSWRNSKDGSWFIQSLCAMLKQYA
Luc interf – interferes with luciferase luminescence in SENP counter-screen; shares compounds with SENP7 inh; Pre-incubated SENP8/Z-RLRGG-aminoluciferin, luciferase luminescence interference; inhibition, % at 12.5 µM; 39% of 6,200 active; AID 488919;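 active = mean inhibition above about 50% when retested at one dose, limit read from the data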;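 note: plate controls were DMSO wells with completed reaction for no effect and substrate without enzyme for full effect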
The depositor's hits bear a star; x = not tested or not shown. In the library only some 2.5% were active in any assay of this set; here they are far more common.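 Rule for the calls, unless noted: active = mean inhibition above about 50% in the one-dose retest (limit read from the data); inactive = the rest.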

SMILES	SENP8 block-1	SENP1 FRET inh	SENP8 block-2	SENP6 inh	SENP7 inh	SENP8 confirm	SENP6 confirm	SENP7 confirm	Casp3 SENP sel	Luc interf
O=C(O)c1ccc(NCCC2=CCCCC2)c([N+](=O)[O-])c1	82*	4	17	86*	11	4	87*	97*	88*	78*
N=c1oc2cc(O)ccc2cc1C(=O)Nc1ccccn1	21	x	x	13	-3	x	x	x	x	x
N/C(=N\OC(=O)c1ccc2ccccc2c1)c1cccc([N+](=O)[O-])c1	-13	4	7	1	16	x	x	x	x	x
Cc1ccc(C(=O)Nc2ccsc2C(=O)O)cc1	92*	0	15	94*	94*	1	97*	102*	98*	96*
Cc1ccc(/C=N/Nc2ccc(Cl)c(C(=O)O)c2)s1	84*	-12	-55	96*	84*	96*	96*	101*	50*	94*
N/C(=N\OC(=O)c1ccco1)c1ccc(Br)cc1	74*	1	0	93*	76*	84*	83*	97*	75*	73*
Cc1cc(NC(=O)c2ccccc2)sc1C	90*	2	0	94*	94*	1	96*	103*	96*	95*
O=C(/C(=C(\[O-])c1ccccc1)[n+]1ccc2ccccc2c1)c1ccccc1	x	7	29	x	x	x	x	x	x	x
CCOc1ccc(/C=C/[N+](=O)[O-])c2ccccc12	44	-12	18	67*	27	14	7	13	8	4
Fc1ccc(/C=C/c2nnc(-c3cccs3)o2)cc1	20	-1	-409	61*	67*	0	0	15	27	12
Cc1ccc(C2=NN(S(C)(=O)=O)C(c3ccc4c(c3)OCO4)C2)cc1 (centres undefined)	50	-9	12	68*	59*	34	63*	90*	71*	42
C/C(=N/OC(=O)c1ccccc1)c1oc(C)nc1C	48	3	20	62*	78*	67*	67*	90*	87*	52*
CCN(CC)S(=O)(=O)c1ccc(OC)c(NC(=O)OCc2ccccc2)c1	-13	-1	1	-7	-9	x	x	x	x	x
N/C(=N\OC(=O)CCCc1ccccc1)c1ccccc1	7	1	4	31	2	x	x	x	x	x
O=C(Oc1ccc[nH]c1=O)C1CC1	x	1	0	x	x	x	x	x	x	x
COc1ccc(NC(=O)O/N=C/c2c(C)nn(C(C)(C)C)c2C)cc1	-3	1	9	2	1	x	x	x	x	x
CCc1ccc(NC(=O)c2cnn3ccccc23)cc1	89*	0	-22	91*	95*	93*	94*	101*	93*	94*
CC(=O)c1cccc(NC(=O)COC(=O)c2cccs2)c1	3	0	7	8	5	x	x	x	x	x
CCOC(=O)c1sc(NC(=O)/C=C/c2c(F)cccc2Cl)nc1C	3	-5	-332	4	2	x	x	x	x	x
Cc1ccnc(NS(=O)(=O)c2ccc(NC(=O)C(C)(C)C)cc2)n1	4	2	6	89*	-2	12	11	-3	1	3
O=S(=O)(c1ccccc1C(F)(F)F)N1CCOCC1	-8	2	21	-2	-7	x	x	x	x	x
Cn1c(-c2ccc(Br)o2)nc2cc(Br)ccc21	85*	-35	-33	95*	83*	8	90*	91*	89*	38
Cc1cccc(C)c1NC(=S)/C(=C(\[O-])c1cccs1)[n+]1ccccc1	-5	-5	14	0	5	x	x	x	x	x
Cc1cccc(NC(=O)c2ccc3ccccc3n2)c1C	65*	1	20	88*	77*	13	84*	97*	72*	58*
Cc1ccc2sc(=O)[nH]c2c1	-4	2	23	-21	12	x	x	x	x	x
SMILES	SENP8 block-1	SENP1 FRET inh	SENP8 block-2	SENP6 inh	SENP7 inh	SENP8 confirm	SENP6 confirm	SENP7 confirm	Casp3 SENP sel	Luc interf
Cc1cc(NS(=O)(=O)c2ccc(NC(=O)COc3ccc(Br)cc3)cc2)nc(C)n1	-6	2	17	0	-5	x	x	x	x	x
Cc1ccc(-n2nc3ccc(NC(=O)C(C)C)cc3n2)cc1	39	-4	-376	76*	80*	-15	-1	40	5	-3
Nc1ccc(Sc2ccccc2Cl)nc1	1	2	14	1	-2	x	x	x	x	x
Cc1c(N=O)c(-c2ccccc2)n(O)[n+]1[O-]	x	3	5	x	x	x	x	x	x	x
Cc1nn(-c2ccccc2)c(C)c1C(=O)OCC(=O)Nc1ccccc1	75*	2	-1	83*	81*	77*	76*	94*	83*	74*
Cc1occc1C(=O)Nc1ccccc1NC(=O)c1ccoc1C	4	1	6	-6	8	x	x	x	x	x
Cc1cc(C(=O)N2CCC2(C)C(=O)NS(=O)(=O)c2ccccc2Cl)nn1C (centres undefined)	x	0	8	x	x	x	x	x	x	x
Fc1ccc(-c2nc(-c3cccs3)[nH]c2-c2ccc(F)cc2)cc1	-5	16	-295	7	-2	x	x	x	x	x
Clc1ccc2nc(-c3ccc4c(c3)OCO4)cn2c1	78*	0	-416	75*	79*	29	86*	70*	64*	11
N#Cc1ccc(C(=O)Nc2nc3ccccc3[nH]2)cc1	50*	0	-33	69*	73*	2	40	71*	68*	-1
COc1ccccc1-c1noc2c1C(=O)N(Cc1cn(-c3ccccc3OC)nn1)CC2	x	3	16	x	x	x	x	x	x	x
CCOc1cc(/C=C2\C(=O)N(c3ccc(C(N)=O)cc3)N=C2C)ccc1OC(=O)c1cccs1	14	14	66*	63*	68*	18	33	3	3	5
Cn1c2ccccc2c2nnc(N/N=C/c3ccc(O)cc3)nc21	9	3	23	-5	4	x	x	x	x	x
Cc1ccccc1NCc1nc2ccccc2n1C	78*	2	2	85*	86*	83*	84*	98*	93*	56*
